High-throughput results from PubChem.
In the library only some 3.5% were active in any assay of this set; here they are far more common.
RGS4 inh: human RGS4 inhibition | P49798 | HEK293 M3R/RGS4 inducible, Fluo-4 calcium flux; stronger effect = higher value; triggered by carbachol at its EC20 | B-score at 10 µM | hit rate 0.45% among 310,000 | AID 463165;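 active = B-score, a plate-corrected calcium signal, over three deviations above library mean, with baseline fluorescence within five deviations of library mean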;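 note: RGS4 expression induced by doxycycline in cells with stable M3 receptor; B-score is computed from the integrated fluorescence ratio over baseline after carbachol; higher B-score means a larger calcium signal and so more RGS4 inhibition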
Target sequence (P49798 whole entry, looked up): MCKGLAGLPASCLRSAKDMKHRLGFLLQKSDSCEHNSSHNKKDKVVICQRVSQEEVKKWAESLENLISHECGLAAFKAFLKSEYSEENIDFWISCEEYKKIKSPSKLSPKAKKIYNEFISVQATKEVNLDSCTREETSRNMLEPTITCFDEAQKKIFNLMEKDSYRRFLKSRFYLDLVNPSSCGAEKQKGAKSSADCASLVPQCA
MrgX1 antagonist: antagonists of human MrgX1 receptor; Q96LB2; MRGX1-HEK293 calcium flux, Fluo-4, BAM8-22 antagonism; stronger effect = lower value; B-score at 10 µM; hit rate 1.3% among 310,000;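 active = calcium-response B-score plate-corrected more than 3 library SD below zero, starting fluorescence within 5 deviations, no agonist response on first addition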;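 note: peak minus trough fluorescence over baseline after final BAM8-22 challenge near maximal dose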
MrgX1 ag: activates human MrgX1 receptor signaling. Q96LB2. MrgX1-HEK293 cells, Fluo-4 calcium fluorescence, agonist mode; stronger effect = higher value. B-score at 10 µM. hit rate 0.44% among 310,000. AID 588627;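 active = calcium response B-score plate-corrected fluorescence ratio at least 3 library SD, with starting fluorescence B-score inside 5 SD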
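Test system: HEK293 cells stably expressing human MrgX1 receptor; amount: 15,000 cells per well; doses: compound delivered in addition one of three; times: overnight plating before 1 h dye loading; detection: Fluo-4 NW calcium-flux fluorescence, kinetic read; read-out basis: B-scored fluorescence response ratio; controls: positive and negative controls per plate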
MrgX1 PAM: allosterically activates human MrgX1 receptor signaling. Q96LB2. MrgX1-HEK293, Fluo-4 calcium flux, FDSS; stronger effect = higher value. B-score at 10 µM. hit rate 0.63% among 310,000;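 active = plate-corrected calcium response at least 3 library SD above typical, normal starting fluorescence, not activating the receptor alone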;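 note: compound read alongside a low EC10 to EC30 dose of BAM8-22 agonist; peak minus trough fluorescence over baseline measured at the second addition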
RGS4 act: RGS4 potentiation or activation; hit rate 0.92% among 310,000; HEK293 M3R/inducible RGS4, carbachol calcium flux Fluo4; stronger effect = lower value; B-score at 10 µM;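 active = B-score of the integrated calcium signal more than 4 SD below the library mean, with starting fluorescence not abnormally high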;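 note: negative B-score means reduced calcium response which marks RGS4 activation or potentiation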
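Test system: HEK293 cells with stable M3R and inducible RGS4; also added: carbachol at ECmax as muscarinic agonist stimulus; schedule: dye loading 30 min 37 °C, buffer rest 30 min RT; technique: kinetic calcium fluorescence imaging with Fluo4-AM dye, 2 µM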
* = called active by the depositor; i = inactive; . = not tested or not shown.

SMILES	RGS4 inh	MrgX1 antagonist	MrgX1 ag	MrgX1 PAM	RGS4 act
CC(=O)Nc1ccccc1C(=O)C(=O)Nc1cccc(C(=O)N2CC(C)CC(C)C2)c1 (stereo not given)	i	i	i	i	i
CC(C)=CC(=O)OCC(=O)Nc1cccc([N+](=O)[O-])c1	i	-8.62*	i	i	i
O=C(CCN1CCC(c2ccc(Cl)s2)=N1)c1ccc(Cl)s1	i	-4.87*	i	i	i
CCCC1=C(C(=O)OCC)C(c2ccc(OC)c(CSc3ccccn3)c2)C(C#N)=C(N)O1 (stereo not given)	i	i	i	i	i
CCc1ccc(Nc2nnc(SCC(=O)Nc3cccnc3Cl)s2)cc1	i	i	i	i	i
Nc1nc2ccc([N+](=O)[O-])cc2[nH]1	i	i	i	i	i
CN(C(=O)COC(=O)c1cccc(S(=O)(=O)N2CCOCC2)c1)C1CCS(=O)(=O)C1 (stereo not given)	i	-5.39*	i	i	i
COc1ccc([N+](=O)[O-])cc1NC(=O)C(C)OC(=O)c1ccccn1 (stereo not given)	i	i	i	i	i
CCN(CC)S(=O)(=O)c1cccc(C(=O)Nc2ccc3c(c2)OCO3)c1	i	i	i	i	i
COc1cc(OC)cc(C(=O)/C=C2\Sc3ccccc3N2C)c1	i	i	i	i	i
Clc1ccccc1Cn1nnc2c(Nc3ccccc3)ncnc21	i	i	i	i	i
CCCN(CC1CC1)C(=O)COC(=O)c1ccc(CNS(=O)(=O)c2ccc(F)c(Cl)c2)cc1	i	-4.86*	i	i	i
Cn1c(=O)c2c(ncn2CC(=O)N/N=C/C=C/c2ccco2)n(C)c1=O	i	i	i	18.1*	i
CCCS(=O)(=O)c1nnnn1-c1cccc(OC)c1	i	i	49.9*	i	i
COc1ccc2nc(Nc3nc(CSc4nc5ccccc5[nH]4)cc(=O)[nH]3)nc(C)c2c1	i	i	i	i	i
CC1CCCCN1CC(=O)NC(c1ccccc1)c1ccccc1 (stereo not given)	i	i	i	i	-7.26*
COc1ccc(/C=N\NC(=O)c2ccc(F)cc2)cc1COc1cc(F)ccc1[N+](=O)[O-]	i	i	i	i	-9.85*
COC(=O)c1cc2sccc2n1Cc1nc(-c2cccc(Cl)c2)oc1C	i	i	i	i	i
CN1CCN(Cc2c(O)ccc3cc(Br)ccc23)CC1	i	i	i	i	i
CC(NC(=O)COc1cccnc1[N+](=O)[O-])c1ccc(Cl)cc1 (stereo not given)	i	i	i	i	-8.14*
Cc1ccc(/C([O-])=C(/C(=S)NCc2ccco2)[n+]2ccccc2)cc1	4.69*	i	i	i	i
CSCC[C@H](NC(=O)N1CCn2c1nc1ccccc12)C(=O)N[C@H](Cc1ccccc1)C(=O)O	i	-7.64*	i	i	i
Cc1cc(C)c(C#N)c(SCc2c(F)cccc2[N+](=O)[O-])n1	i	-5.74*	i	i	i
CCNC(=S)N(CCCO)Cc1cc2cc3c(cc2[nH]c1=O)OCCO3	i	i	i	i	i
CCCCN1C(=O)C(NC(C)=O)c2cc(Br)ccc21 (stereo not given)	i	i	i	i	i
SMILES	RGS4 inh	MrgX1 antagonist	MrgX1 ag	MrgX1 PAM	RGS4 act
O=C1/C(=N/n2cnnc2)c2ccccc2N1Cc1ccccc1	i	i	44.6*	i	i
CCCCCN(C(=O)CCC(=O)OC(C)C(=O)NC1CCCCC1)c1c(N)n(CCCC)c(=O)[nH]c1=O (stereo not given)	i	i	i	i	i
CN(C)c1ccc(-c2n(C)c3ccccc3[n+]2C)cc1	i	-8.75*	i	i	i
CN(c1cccc(NC(=O)Nc2cccc(Cl)c2)c1)S(C)(=O)=O	i	-5.23*	i	i	i
Cc1nc([N+](=O)[O-])nn1C12CC3CC(CC(Cl)(C3)C1)C2	i	i	i	i	i
N#C/C(=C\c1c(Cl)cccc1Cl)c1nc2ccccc2[nH]1	i	i	i	8.67*	i
CC(=O)Nc1ccccc1NC(=O)c1ccc(C)c(C)c1	i	i	i	i	i
